Reference: ChEMBL document CHEMBL1134337, “Behavioral approach to nondyskinetic dopamine antagonists: identification of seroquel” (J Med Chem, 2001)

Tests used:
Mus musculus [1] = experiment: Antagonism of apomorphine induced swimming was determined in female swiss -Webster mice after (po) administration of 40 mg/kg; format: functional
Mus musculus [2] = experiment: Antagonism of apomorphine induced swimming was determined in female swiss -Webster mice after (po) administration of 20 mg/kg; format: functional
Mus musculus [3] = experiment: Antagonism of apomorphine induced climbing was determined in female swiss -Wbster mice after (ip) administration of 20 mg/kg; format: functional
In short: (§1)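 Female Swiss-Webster mice (about 20 g) were fasted about 24 h, then given test compound or vehicle ip or po (N = 20 per group). Vehicle was 0.5% w/w hydroxypropylmethylcellulose with 0.1% w/w Tween 80 in water. After 30 min, mice received apomorphine HCl 1.25 mg/kg sc. At 13 min, each mouse was watched for 1 min; score was mean of highest and lowest rung of 27. Groups were compared with vehicle by Student's t-test.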

Mus musculus [4] = experiment: Antagonism of apomorphine induced climbing was determined in female swiss -Wbster mice after (ip) administration of 10 mg/kg; format: functional; in short: as §1
Mus musculus [5] = experiment: Antagonism of apomorphine induced climbing was determined in female swiss -Wbster mice after (ip) administration of 40 mg/kg; format: functional; in short: as §1
Mus musculus [6] = experiment: Antagonism of apomorphine induced swimming was determined in female swiss -Webster mice after (po) administration of 80 mg/kg; format: functional
D(2) dopamine receptor = D(2) dopamine receptor (Rattus norvegicus, UniProt P61169); experiment: Inhibition of spiropiperidone binding at dopamine receptor D2 of rat.
Mus musculus [7] = experiment: Antagonism of apomorphine induced swimming was determined in female swiss -Webster mice after (po) administration of 10 mg/kg; format: functional
In short: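 Female Swiss-Webster mice (~20 g), food-deprived ~24 h, N = 20 per group; oral dosing in 0.5% w/w hydroxypropylmethylcellulose with 0.1% w/w Tween 80 in water. Apomorphine given; mice placed in a circular tank (5.5 cm water, room temperature) with marks 180° apart. Each 180° swim counted, observed via overhead mirrors; group score derived from swim counts.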

Mus musculus [8] = experiment: Antagonism of apomorphine induced climbing was determined in female swiss -Wbster mice after (ip) administration of 80 mg/kg; format: functional; in short: as §1
Mus musculus [9] = experiment: Antagonism of apomorphine induced swimming was determined in female swiss -Wbster mice after (po) administration of 40 mg/kg; format: functional
[10] = molecular target: D(2) dopamine receptor (Rattus norvegicus) (UniProt P61169); experiment: Binding affinity at dopamine receptor D2 from rat by spiropiperidone displacement.
In short: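 D2 receptor binding was read as % displacement of spiropiperidone, with test compound at 1000 nM unless stated otherwise. IC50 values used at least five concentrations per compound in triplicate. Each value is the mean of two replicate experiments differing by 5% or less.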

[11] = Number of animals showing dyskinesias was determined in haloperidol sensitized 3 cebus monkeys after (po) administration of 20 mg/kg; format: functional
In short: (§2)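 Adult female and male Cebus monkeys sensitized with oral haloperidol 1 mg/kg once per week until dyskinetic reactions occurred. Test drug given orally (2 mL/kg) in 0.5% w/w hydroxypropylmethylcellulose with 0.1% w/w Tween 80 in distilled water, at least 2 weeks between treatments. Two observers watched continuously for 6-7 h, recording reaction type and severity every 30 min. Score is monkeys with dyskinesias/monkeys tested.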

Mus musculus [12] = experiment: Antagonism of apomorphine induced swimming was determined in female swiss -Wbster mice after (po) administration of 20 mg/kg; format: functional
Mus musculus [13] = experiment: Antagonism of apomorphine induced swimming was determined in female swiss -Wbster mice after (po) administration of 80 mg/kg; format: functional
Mus musculus [14] = experiment: Antagonism of apomorphine induced swimming was determined in female swiss -Wbster mice after (ip) administration of 10 mg/kg; format: functional
[15] = Number of animals showing dyskinesias was determined in haloperidol sensitized 5 cebus monkeys after (po) administration of 10 mg/kg; format: functional; in short: as §2
Mus musculus [16] = experiment: Antagonism of apomorphine induced swimming was determined in female swiss -Wbster mice after (ip) administration of 80 mg/kg; format: functional
[17] = Number of animals showing dyskinesias was determined in haloperidol sensitized 12 cebus monkeys after (po) administration of 20 mg/kg; format: functional
In short: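 Adult male and female Cebus monkeys were sensitized with haloperidol 1 mg/kg po weekly until dyskinesias appeared. Test drug was given po (2 mL/kg) in HPMC/Tween 80 vehicle, with at least 2 weeks between treatments. Two observers watched continuously for 6-7 h, recording reaction type and severity every 30 min. Result is number of monkeys showing dyskinesias over number tested.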

Mus musculus [18] = experiment: Antagonism of apomorphine induced swimming was determined in female swiss -Wbster mice after (ip) administration of 40 mg/kg; format: functional
Mus musculus [19] = experiment: Antagonism of apomorphine induced swimming was determined in female swiss -Wbster mice after (ip) administration of 20 mg/kg; format: functional
Mus musculus [20] = experiment: Antagonism of apomorphine induced climbing was determined in female swiss -Wbster mice after (po) administration of 80 mg/kg; format: functional; in short: as §1
[21] = Number of animals showing dyskinesias was determined in haloperidol sensitized 2 cebus monkeys after (po) administration of 40 mg/kg; format: functional; in short: as §2
Mus musculus [22] = experiment: Antagonism of apomorphine induced climbing was determined in female swiss -Webster mice after (ip) administration of 20 mg/kg; format: functional; in short: as §1
Mus musculus [23] = experiment: Antagonism of apomorphine induced climbing was determined in female swiss -Webster mice after (ip) administration of 10 mg/kg; format: functional; in short: as §1
Mus musculus [24] = experiment: Antagonism of apomorphine induced climbing was determined in female swiss -Webster mice after (ip) administration of 40 mg/kg; format: functional; in short: as §1
[25] = Number of animals showing dyskinesias was determined in haloperidol sensitized 3 cebus monkeys after (po) administration of 10 mg/kg; format: functional; in short: as §2
Mus musculus [26] = experiment: Antagonism of apomorphine induced swimming was determined in female swiss -Webster mice after (ip) administration of 20 mg/kg; format: functional
Mus musculus [27] = experiment: Antagonism of apomorphine induced swimming was determined in female swiss -Webster mice after (ip) administration of 5 mg/kg; format: functional
Mus musculus [28] = experiment: Antagonism of apomorphine induced climbing was determined in female swiss -Webster mice after (ip) administration of 5 mg/kg; format: functional; in short: as §1
[29] = Number of animals showing dyskinesias was determined in haloperidol sensitized cebus monkey after (po) administration of 10 mg/kg; format: functional; in short: as §2
Mus musculus [30] = experiment: Antagonism of apomorphine induced swimming was determined in female swiss -Webster mice after (ip) administration of 40 mg/kg; format: functional
Mus musculus [31] = experiment: Antagonism of apomorphine induced swimming was determined in female swiss -Webster mice after (ip) administration of 10 mg/kg; format: functional
Mus musculus [32] = experiment: Antagonism of apomorphine induced climbing was determined in female swiss -Webster mice after (ip) administration of 2.5 mg/kg; format: functional; in short: as §1
Mus musculus [33] = experiment: Antagonism of apomorphine induced swimming was determined in female swiss -Webster mice after (ip) administration of 2.5 mg/kg; format: functional
Mus musculus [34] = experiment: Antagonism of apomorphine induced climbing was determined in female swiss -Wbster mice after (po) administration of 20 mg/kg; format: functional; in short: as §1
Mus musculus [35] = experiment: Antagonism of apomorphine induced climbing was determined in female swiss -Wbster mice after (po) administration of 40 mg/kg; format: functional; in short: as §1
[36] = Number of animals showing dyskinesias was determined in haloperidol sensitized 9 cebus monkeys after (po) administration of 80 mg/kg; format: functional; in short: as §2

Sequence of D(2) dopamine receptor (P61169 whole entry): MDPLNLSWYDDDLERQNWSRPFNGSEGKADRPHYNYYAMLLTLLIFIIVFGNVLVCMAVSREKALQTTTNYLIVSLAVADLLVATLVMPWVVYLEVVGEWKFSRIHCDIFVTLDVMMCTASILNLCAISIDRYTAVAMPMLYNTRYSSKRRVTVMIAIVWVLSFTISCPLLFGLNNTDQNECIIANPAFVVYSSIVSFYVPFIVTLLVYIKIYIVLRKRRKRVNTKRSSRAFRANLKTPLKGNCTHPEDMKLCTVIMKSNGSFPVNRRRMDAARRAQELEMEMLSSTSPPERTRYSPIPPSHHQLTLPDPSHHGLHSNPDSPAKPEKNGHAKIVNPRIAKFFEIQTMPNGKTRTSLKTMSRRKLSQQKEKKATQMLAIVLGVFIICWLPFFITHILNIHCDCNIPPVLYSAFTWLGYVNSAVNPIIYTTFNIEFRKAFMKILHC
Sequence of D(2) dopamine receptor (Rattus norvegicus) (P61169 whole entry): as above

Row | SMILES | Activity (Mus musculus [3]) | Activity (Mus musculus [4]) | Activity (Mus musculus [5]) | IC50 (D(2) dopamine receptor) [nM] | Activity (Mus musculus [8]) | Activity (Mus musculus [9]) | % displacement of spiropiperidone [10] [%] | Activity (Mus musculus [12]) | Activity (Mus musculus [13]) | Activity (Mus musculus [14]) | Activity (Mus musculus [20]) | Activity (Mus musculus [22]) | Activity (Mus musculus [23]) | Activity (Mus musculus [24]) | other results
1 | CN1CCN(C2=Nc3ccc(F)cc3Sc3ccccc32)CC1 | 13 | 18 | 5 | 963 | 1 | – | – | – | – | – | – | – | – | – | Activity (Mus musculus [1]): 3; Activity (Mus musculus [2]): 2; Activity (Mus musculus [6]): 9; Activity (Mus musculus [7]): 1
2 | OCCOCCN1CCN(C2=Nc3cc(Cl)ccc3Oc3ccccc32)CC1 | 17 | – | 0 | – | – | 4 | 54 | 2 | – | – | – | – | – | – | No of monkeys [11]: 2
3 | OCCOCCN1CCN(C2=Nc3ccc(F)cc3Sc3ccccc32)CC1 | 9 | 14 | 8 | 560 | 2 | – | – | – | 2 | 1 | 23 | – | – | – | No of monkeys [15]: 1; Activity (Mus musculus [16]): 18; No of monkeys [17]: 3; Activity (Mus musculus [18]): 8; Activity (Mus musculus [19]): 1; No of monkeys [21]: 0
4 | OCCN1CCN(C2=Nc3ccccc3Sc3ccccc32)CC1 | – | – | – | – | – | 28 | – | 18 | – | 3 | – | 6 | 24 | 1 | No of monkeys [25]: 2
5 | COC(CO)CN1CCN(C2=Nc3ccccc3Sc3ccccc32)CC1 (centres undefined) | – | – | – | 755 | – | – | – | – | – | – | – | 2 | 8 | 1 | Activity (Mus musculus [26]): 22; Activity (Mus musculus [27]): 2; Activity (Mus musculus [28]): 19; No of monkeys [29]: 2; Activity (Mus musculus [30]): 32; Activity (Mus musculus [31]): 6; Activity (Mus musculus [32]): 21; Activity (Mus musculus [33]): 0
6 | OCCOCCN1CCN(C2=Nc3ccccc3Cc3ccccc32)CC1 | 21 | – | 17 | – | 2 | 1 | 22 | 1 | 3 | – | 10 | – | – | – | Activity (Mus musculus [34]): 24; Activity (Mus musculus [35]): 17; No of monkeys [36]: 0
